Data set [1] deals with T1, Topoiomerase 1B (Molluscum contagiosum virus subtype 1, UniProt Q98254).
T1 sequence (Q98254 whole entry): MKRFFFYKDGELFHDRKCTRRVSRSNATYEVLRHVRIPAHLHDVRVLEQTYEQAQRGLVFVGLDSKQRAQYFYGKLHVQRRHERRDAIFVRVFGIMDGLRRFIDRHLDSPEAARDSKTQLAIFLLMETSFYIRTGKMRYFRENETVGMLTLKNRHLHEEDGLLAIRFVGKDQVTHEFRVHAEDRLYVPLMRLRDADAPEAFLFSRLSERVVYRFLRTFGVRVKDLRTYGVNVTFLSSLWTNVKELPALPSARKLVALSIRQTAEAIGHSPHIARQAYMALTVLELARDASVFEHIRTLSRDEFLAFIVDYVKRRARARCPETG
Kind of data set: (§1) DNA cleavage and religation activity as inhibition of type 1B topoisomerase of molluscum contagiosum virus (MCV). In kind it is functional. In a few lines:
(§2)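 Type 1B topoisomerase of molluscum contagiosum virus tested as a counterscreen in a microtiter plate format that reads out DNA cleavage and religation.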

The nature of data set [2]: HeLa cell cytotoxicity by MTT cytotoxicity assay. Format: cell-based. To be noted: human, HeLa cells; read-out: LD50 (the source's name). In outline:
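HeLa cells in culture exposed to a range of compound concentrations; viability read by MTT assay.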

The subject of data set [3] is Molluscum contagiosum virus. Put plainly: DNA relaxation activity tested by the inhibition of the Type 1B topoisomerase of molluscum contagiosum virus (MCV). Format: functional. In outline: (§3)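 Type 1B topoisomerase of molluscum contagiosum virus tested as a counterscreen. Supercoiled DNA relaxation was analysed on gels.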
Data set [4] relates to Human immunodeficiency virus 1. Kind of data set: In vitro integration activity provided by preintegration complexes isolated from HIV-infected cells. In kind it is functional. In a few lines: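 Preintegration complexes were made with biologically inactivated HIV-based vectors and isolated from infected cells. They integrate their endogenously synthesized viral cDNA into an added target DNA, read out by microtiter plate assay over a range of compound concentrations.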

Data set [5] deals with T2, Topoiomerase 1B (Molluscum contagiosum virus subtype 1) (UniProt Q98254).
T2 sequence (whole entry): T1 sequence (Q98254 whole entry)
The data set is described as §1. In kind it is functional. In a few lines: as §2

Data set [6] deals with Molluscum contagiosum virus. Kind of data set: DNA cleavage and religation activity tested by the inhibition of the type 1B topoisomerase of molluscum contagiosum virus (MCV) at a concentration of 200 uM; NA is Not Active. Format: functional. In outline: (§4)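 MCV type 1B topoisomerase counterscreen in microtiter plate format, reading DNA cleavage and religation; compounds tested up to 200 uM.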

Data set [7] relates to Molluscum contagiosum virus. Kind of data set: DNA relaxation activity tested by the inhibition of the type 1B topoisomerase of molluscum contagiosum virus (MCV) at a concentration of 200 uM; NA is Not Active. In kind it is functional. In a few lines:
(§5)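 MCV type 1B topoisomerase counterscreen reading DNA relaxation, with products analysed on gels.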

The subject of data set [8] is Integrase (Human immunodeficiency virus 1). Kind of data set: Compound was tested in vitro against strand -transfer (ST) activity in the presence of Mg2+ as the cationic cofactor at a concentration of 200 uM; NA is Not Active.
Data set [9] concerns Molluscum contagiosum virus. Put plainly: DNA cleavage and religation activity tested by the inhibition of the type 1B topoisomerase of molluscum contagiosum virus (MCV)at a concentration of 200 uM; NA is Not Active. Format: functional. In a few lines:
as §4

For data set [10], the system named is Integrase (Human immunodeficiency virus 1). Put plainly: Compound was tested in vitro against strand -transfer (ST) activity in the presence of Mn2+ at a concentration of 200 uM; NA is Not Active.
Data set [11] has as its system Molluscum contagiosum virus. Put plainly: DNA relaxation activity tested by the inhibition of the type 1B topoisomerase of molluscum contagiosum virus (MCV)at a concentration of 200 uM; NA is Not Active. In kind it is functional, organism-based. In outline:
as §3

Data set [12] concerns Integrase (Human immunodeficiency virus 1). Kind of data set: Compound was tested in vitro against 3''-processing (TC) in the presence of Mn2+ at a concentration of 200 uM; NA is Not Active.
Data set [13] shares this test system. Kind of data set: Inhibition of 3'-processing (TC) in the presence of Mn2+ in vitro.
Data set [14] shares this test system. Put plainly: Inhibition of strand -transfer (ST) activity in the presence of Mn2+.
Data set [15] has the same test system. Put plainly: Tested in vitro against strand -transfer (ST) activity in the presence of Mg2+ as the cationic cofactor.
The test system is the same in data set [16]. Put plainly: Compound was tested in vitro against 3'-processing (TC) in the presence of Mn2+ at a concentration of 200 uM; Na is Not Active.
The subject of data set [17] is Molluscum contagiosum virus. Put plainly: DNA relaxation activity tested by the inhibition of the type 1B topoisomerase of molluscum contagiosum virus (MCV)at a concentration of 500 uM; NA is Not Active. In kind it is functional, organism-based. In outline:
as §5

Active and inactive are the calls of the source. The rule behind the calls is not given here. Some results are limits rather than exact numbers.

Broadly, the IC50 is the concentration that inhibits the measured activity by half. Read a low IC50 as inhibition by little substance.

For `CC1(C)CC2(CC(C)(C)c3c(Br)c(O)c(O)c(Br)c32)c2c(Br)c(O)c(O)c(Br)c21`, the results for the IC50 in [1] and in data set [4] were 50 µM and above 80 µM, respectively. For the same molecule, the CC50 in [2] amounted to 18 µM. Moreover, the inhibition entry in data set [3] is “inactive”.
Regarding `CC1(C)CC2(CC(C)(C)c3ccc(OS(=O)(=O)O)cc32)c2cc(OS(=O)(=O)O)ccc21`, in [5], the inhibition result was “inactive”. Also, the CC50 in data set [2] is above 400 µM. This molecule displayed an IC50 in data set [4] above 80 µM.
Regarding `CC1(C)CC2(CC(C)(C)c3c(Br)c(OS(=O)(=O)O)c(OS(=O)(=O)O)c(Br)c32)c2c(Br)c(OS(=O)(=O)O)c(OS(=O)(=O)O)c(Br)c21`, the IC50 in data set [1] is 75 µM; in [4] it was above 80 µM. Further, the CC50 in data set [2] turned out to be 207 µM.
Turning to `CC1(C)CC2(CC(C)(C)c3ccc(O)c(NC(N)=O)c32)c2cc(O)c(NC(N)=O)cc21` (stereo not drawn), the “Inhibition of DNA cleavage and religation” value in data set [6] was “inactive”. Also, in [2], the CC50 turned out to be 60 µM. In data set [4], this molecule had an IC50 above 80 µM. Further, the “Inhibition of DNA relaxation” value in data set [7] was “inactive”.
Regarding `CC1(C)CC2(CC(C)(C)c3cc(NC(N)=O)c(O)cc32)c2cc(O)c(NC(N)=O)cc21`, the NA entry in [8], in data set [9], in [10], in data set [11] and in data set [12] was “inactive” in each case. Also, the CC50 in data set [2] was found to be 53 µM. This molecule came in with an IC50 in data set [4] above 80 µM.
Consider `CC1(C)CC2(CC(C)(C)c3cc(N)c(O)cc32)c2cc(O)c(N)cc21`, for which the inhibition result in data set [13], in [14], in data set [5] and in data set [3] was “inactive” each time. Also, the CC50 in [2] was 47 µM. The molecule further gave a half-maximal inhibitory concentration (IC50) in data set [4] above 80 µM.
Consider `CC1(C)CC2(CC(C)(C)c3ccc(O)c(N)c32)c2cc(O)c(N)cc21` (stereo not drawn), for which the inhibition entry in data set [13], in data set [14], in data set [5], in data set [3] and in data set [15] was “inactive” throughout. Moreover, the CC50 in data set [2] worked out at 3 µM. This molecule also showed an IC50 in data set [4] above 80 µM.
For `CC1(C)CC2(CC(C)(C)c3cc(Br)c(O)cc32)c2cc(O)c(Br)cc21`, the NA entry in data set [8] was “inactive”. Besides, the “Inhibition of DNA cleavage and religation” value in data set [6] is “inactive”. For the same molecule, the CC50 in [2] was 4 µM. In addition, in [4], the IC50 was above 80 µM. Besides, the “Inhibition of DNA relaxation” value in data set [7] is “inactive”.
For the molecule `CC1(C)CC2(CC(C)(C)c3cc(Br)c(OS(=O)(=O)O)cc32)c2cc(OS(=O)(=O)O)c(Br)cc21`, the inhibition entry in data set [13], in data set [14], in data set [5] and in data set [15] was “inactive” throughout. Further, in [2], the CC50 amounted to 50 µM. Also, the IC50 in data set [4] was above 80 µM.
On to `CC1(C)CC2(CC(C)(C)c3cc([N+](=O)[O-])c(O)cc32)c2cc(O)c([N+](=O)[O-])cc21`, for which the inhibition entry in data set [13], in [14], in data set [5], in data set [3] and in data set [15] was “inactive” each time. For the same molecule, the CC50 in [2] came to 198 µM. In data set [4], this molecule displayed an IC50 above 80 µM.
For `CC1(C)CC2(CC(C)(C)c3cc(C=O)c(O)cc32)c2cc(O)c(C=O)cc21`, the inhibition entry in [5] was “inactive”. Moreover, the CC50 in [2] is 4 µM. This molecule also registered an IC50 in [4] above 80 µM.
`CC1(C)CC2(CC(C)(C)c3ccc(O)c([N+](=O)[O-])c32)c2cc(O)c([N+](=O)[O-])cc21` (stereo not drawn): the inhibition entry in [5] and in data set [3] was “inactive” in each case. For the same molecule, in [2], the CC50 was found to be 41 µM. In data set [4], this molecule had an IC50 above 80 µM.
Consider `Cc1cc2c(cc1O)C1(CC2(C)C)CC(C)(C)c2cc(C)c(O)cc21`, for which the NA result in [8], in [10] and in [16] was “inactive” each time. In data set [6], the “Inhibition of DNA cleavage and religation” value was “inactive”. Besides, the CC50 in data set [2] worked out at 10 µM. Besides, the IC50 in [4] is above 80 µM. Moreover, the “Inhibition of DNA relaxation” value in data set [7] is “inactive”.
As to `CC1(C)CC2(CC(C)(C)c3cc(S(=O)(=O)O)c(O)cc32)c2cc(O)c(S(=O)(=O)O)cc21`, the inhibition entry in data set [13], in [14], in data set [5] and in data set [3] was “inactive” each time. Further, the CC50 in data set [2] was above 600 µM. For the same molecule, in [4], the IC50 is above 80 µM.
`CC1(C)CC2(CC(C)(C)c3cc(O)c(O)cc32)c2cc(O)c(O)cc21`: the inhibition result in data set [5] and in [3] was “inactive” throughout. In addition, the CC50 in [2] was 65 µM. The IC50 in data set [4] was above 80 µM.
Take `CC1(C)CC2(CC(C)(C)c3ccc(O)cc32)c2cc(O)ccc21`: the NA entry in [9] and in data set [17] was “inactive” throughout. In [2], the CC50 was below 20 µM. The molecule also returned an IC50 in data set [4] above 80 µM.
For the molecule `CC1(C)CC2(CC(C)(C)c3cc(I)c(O)cc32)c2cc(O)c(I)cc21`, the NA entry in data set [8] was “inactive”. Moreover, the “Inhibition of DNA cleavage and religation” value in data set [6] is “inactive”. Besides, the CC50 in data set [2] was below 20 µM. The same molecule registered an IC50 in data set [4] above 80 µM. Besides, in data set [7], the “Inhibition of DNA relaxation” value was “inactive”.
For the molecule `CC1(C)CC2(CC(C)(C)c3cc(OS(=O)(=O)O)c(OS(=O)(=O)O)cc32)c2cc(OS(=O)(=O)O)c(OS(=O)(=O)O)cc21`, the inhibition result in [5] was “inactive”. Besides, in data set [2], the CC50 came to 134 µM. In addition, the half-maximal inhibitory concentration (IC50) was 123 µM in [3] and above 80 µM in data set [4].
For the molecule `CC1(C)CC2(CC(C)(C)c3cc([N+](=O)[O-])c(O)c([N+](=O)[O-])c32)c2cc(O)c([N+](=O)[O-])cc21` (stereo not drawn), the inhibition result in data set [5] is “inactive”. For the same molecule, the CC50 in [2] was 41 µM. Also, the IC50 is 200 µM in data set [3] and above 80 µM in [4].
